{"source": "ChEMBL document CHEMBL1154490", "about": "“Novel linear triaryl guanidines, N-substituted guanidines and potential prodrugs as antiprotozoal agents” (Eur J Med Chem, 2008)", "key": {"[1]": {"test_system": "Trypanosoma brucei rhodesiense", "experiment": "Antiprotozoal activity against Trypanosoma brucei rhodesiense STIB900 bloodstream form after 72 hrs by alamar blue assay", "assay_type": "functional, organism-based"}, "L6": {"test_system": "L6", "experiment": "Cytotoxicity against rat L6 cells after 72 hrs by alamar blue assay", "assay_type": "cell-based", "details": "L6, 72 h", "procedure,_shortened": "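Cultured L6 rat myoblasts exposed to compound; viability read by the same Alamar Blue procedure used for the STIB900 trypanosome assay; duplicate determinations.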"}, "Plasmodium falciparum": {"test_system": "Plasmodium falciparum", "experiment": "Antiprotozoal activity against chloroquine and pyrimethamine-resistant Plasmodium falciparum K1 after 72 hrs by [3H]hypoxanthine uptake", "assay_type": "functional, organism-based"}, "[2]": {"test_system": "Trypanosoma brucei rhodesiense", "experiment": "Antitrypanosomal activity against Trypanosoma brucei rhodesiense STIB900 infected in mouse assessed as average survival days at 25 mg/kg, po administered on day 3 to 6 after infection", "assay_type": "functional"}, "[3]": {"test_system": "Trypanosoma brucei rhodesiense", "experiment": "Antitrypanosomal activity against Trypanosoma brucei rhodesiense STIB900 infected in mouse assessed as parasite-free survival at 25 mg/kg, po administered on day 3 to 6 after infection measured on day 60", "assay_type": "functional, organism-based", "design": "dose 25 mg/kg", "procedure,_shortened": "(§1)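 STIB900 acute mouse infection model with four infected mice per group. Parent compounds were given intraperitoneally and prodrugs orally, once daily for 4 days. Read-outs were the number of mice alive and parasite-free at day 60, and average days of survival.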"}, "[4]": {"experiment": "Binding affinity to poly(dA-dT)2 DNA assessed as change in thermal melting temperature administered at compound to DNA ratio of 0.3 by thermistor analysis", "procedure,_shortened": "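Thermal melting of poly(dA-dT)2 in CAC 10 buffer (cacodylic acid 10 mM, EDTA 1 mM, NaCl 100 mM, pH 7.0), 1 cm quartz cuvettes, temperature raised 0.5 C/min. DNA quantified by A260. Compound:DNA 0.3 mol/mol, compound-free DNA as control. ΔTm reproducible within 0.5 C.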"}, "[5]": {"test_system": "Trypanosoma brucei rhodesiense", "experiment": "Antitrypanosomal activity against Trypanosoma brucei rhodesiense STIB900 infected in mouse assessed as average survival days at 20 mg/kg, ip administered on day 3 to 6 after infection", "assay_type": "functional", "details": "route intraperitoneal"}, "[6]": {"test_system": "Trypanosoma brucei rhodesiense", "experiment": "Antitrypanosomal activity against Trypanosoma brucei rhodesiense STIB900 infected in mouse assessed as parasite-free survival at 20 mg/kg, ip administered on day 3 to 6 after infection measured on day 60", "assay_type": "functional, organism-based", "design": "dose 20 mg/kg", "procedure,_shortened": "as §1"}, "[7]": {"test_system": "Trypanosoma brucei rhodesiense", "experiment": "Antitrypanosomal activity against Trypanosoma brucei rhodesiense STIB900 infected in mouse assessed as parasite-free survival at 25 mg/kg, ip administered on day 3 to 6 after infection measured on day 60", "assay_type": "functional, organism-based", "design": "dose 25 mg/kg"}, "[8]": {"test_system": "Trypanosoma brucei rhodesiense", "experiment": "Antitrypanosomal activity against Trypanosoma brucei rhodesiense STIB900 infected in mouse assessed as average survival days at 25 mg/kg, ip administered on day 3 to 6 after infection", "assay_type": "functional", "details": "route intraperitoneal"}}, "note": "Calls of active or inactive are those of the source. The rule behind the calls is not given here."}
{"smiles": "CCOC(=O)/N=C(\\N)Nc1ccc(-c2ccc(-c3ccc(N/C(N)=N/C(=O)OCC)cc3)cc2)cc1", "values": [{"measurement": "IC50", "setting": "[1]", "value": 142000, "unit": "nM"}, {"measurement": "IC50", "setting": "L6", "value": "> 181000", "unit": "nM"}, {"measurement": "IC50", "setting": "Plasmodium falciparum", "value": 1.7, "unit": "nM"}, {"measurement": "Activity", "setting": "[2]", "value": 20.25, "unit": "days"}, {"measurement": "Activity", "setting": "[3]", "value": "inactive"}]}
{"smiles": "CCOC(=O)/N=C(/Nc1ccc(-c2ccc(-c3ccc(N/C(=N/C(=O)OCC)NC(C)C)cn3)cc2)nc1)NC(C)C", "values": [{"measurement": "IC50", "setting": "[1]", "value": 8200, "unit": "nM"}, {"measurement": "IC50", "setting": "L6", "value": "> 135000", "unit": "nM"}, {"measurement": "IC50", "setting": "Plasmodium falciparum", "value": 2.9, "unit": "nM"}]}
{"smiles": "CC(C)NC(=N)Nc1ccc(-c2ccc(-c3ccc(NC(=N)NC(C)C)cn3)cc2)nc1", "values": [{"measurement": "IC50", "setting": "[1]", "value": 11900, "unit": "nM"}, {"measurement": "IC50", "setting": "L6", "value": 89700, "unit": "nM"}, {"measurement": "IC50", "setting": "Plasmodium falciparum", "value": 393, "unit": "nM"}, {"measurement": "ΔTm", "setting": "[4]", "value": 8.1, "unit": "°C"}]}
{"smiles": "CC(C)NC(=N)Nc1ccc(-c2ccc(-c3ccc(NC(=N)NC(C)C)cc3)cc2)cc1", "values": [{"measurement": "IC50", "setting": "[1]", "value": 530, "unit": "nM"}, {"measurement": "IC50", "setting": "L6", "value": 21900, "unit": "nM"}, {"measurement": "IC50", "setting": "Plasmodium falciparum", "value": 14, "unit": "nM"}, {"measurement": "ΔTm", "setting": "[4]", "value": 9.3, "unit": "°C"}]}
{"smiles": "CCOC(=O)/N=C(\\NC)Nc1ccc(-c2ccc(-c3ccc(N/C(=N/C(=O)OCC)NC)cc3)cc2)cc1", "values": [{"measurement": "IC50", "setting": "[1]", "value": 7500, "unit": "nM"}, {"measurement": "IC50", "setting": "L6", "value": 5700, "unit": "nM"}, {"measurement": "IC50", "setting": "Plasmodium falciparum", "value": 8.9, "unit": "nM"}, {"measurement": "Activity", "setting": "[2]", "value": 20.25, "unit": "days"}, {"measurement": "Activity", "setting": "[3]", "value": "inactive"}]}
{"smiles": "N=C(N)Nc1ccc(-c2ccc(-c3ccc(NC(=N)N)cn3)cc2)nc1", "values": [{"measurement": "IC50", "setting": "[1]", "value": 169, "unit": "nM"}, {"measurement": "Activity", "setting": "[5]", "value": 8.5, "unit": "days"}, {"measurement": "IC50", "setting": "L6", "value": 152000, "unit": "nM"}, {"measurement": "Activity", "setting": "[6]", "value": "inactive"}, {"measurement": "IC50", "setting": "Plasmodium falciparum", "value": 151, "unit": "nM"}, {"measurement": "ΔTm", "setting": "[4]", "value": 9.2, "unit": "°C"}]}
{"smiles": "CNC(=N)Nc1ccc(-c2ccc(-c3ccc(NC(=N)NC)cn3)cc2)nc1", "values": [{"measurement": "IC50", "setting": "[1]", "value": 134, "unit": "nM"}, {"measurement": "Activity", "setting": "[5]", "value": ">47", "unit": "days"}, {"measurement": "IC50", "setting": "L6", "value": "> 161000", "unit": "nM"}, {"measurement": "Activity", "setting": "[6]", "value": "inactive"}, {"measurement": "IC50", "setting": "Plasmodium falciparum", "value": 54, "unit": "nM"}, {"measurement": "ΔTm", "setting": "[4]", "value": 10.2, "unit": "°C"}]}
{"smiles": "N=C(N)Nc1ccc(-c2ccc(-c3ccc(NC(=N)N)cc3)cc2)cc1", "values": [{"measurement": "IC50", "setting": "[1]", "value": 18, "unit": "nM"}, {"measurement": "Activity", "setting": "[5]", "value": ">54.5", "unit": "days"}, {"measurement": "IC50", "setting": "L6", "value": 25400, "unit": "nM"}, {"measurement": "Activity", "setting": "[6]", "value": "inactive"}, {"measurement": "IC50", "setting": "Plasmodium falciparum", "value": 27, "unit": "nM"}, {"measurement": "ΔTm", "setting": "[4]", "value": 14.2, "unit": "°C"}]}
{"smiles": "CCOC(=O)/N=C(\\N)Nc1ccc(-c2ccc(-c3ccc(N/C(N)=N/C(=O)OCC)cn3)cc2)nc1", "values": [{"measurement": "IC50", "setting": "[1]", "value": 61000, "unit": "nM"}, {"measurement": "IC50", "setting": "L6", "value": "> 181000", "unit": "nM"}, {"measurement": "IC50", "setting": "Plasmodium falciparum", "value": 1.9, "unit": "nM"}, {"measurement": "Activity", "setting": "[3]", "value": "inactive"}]}
{"smiles": "CNC(=N)Nc1ccc(-c2ccc(-c3ccc(NC(=N)NC)cc3)cc2)cc1", "values": [{"measurement": "IC50", "setting": "[1]", "value": 18, "unit": "nM"}, {"measurement": "Activity", "setting": "[5]", "value": ">56", "unit": "days"}, {"measurement": "IC50", "setting": "L6", "value": 65100, "unit": "nM"}, {"measurement": "Activity", "setting": "[6]", "value": "inactive"}, {"measurement": "IC50", "setting": "Plasmodium falciparum", "value": 7, "unit": "nM"}, {"measurement": "ΔTm", "setting": "[4]", "value": 13, "unit": "°C"}]}
{"smiles": "N=C(N)c1ccc(-c2ccc(-c3ccc(C(=N)N)cc3)cc2)cc1", "values": [{"measurement": "Activity", "setting": "[5]", "value": 29, "unit": "days"}, {"measurement": "Activity", "setting": "[6]", "value": "inactive"}, {"measurement": "IC50", "setting": "Plasmodium falciparum", "value": 1, "unit": "nM"}, {"measurement": "ΔTm", "setting": "[4]", "value": 18.2, "unit": "°C"}]}
{"smiles": "CCOC(=O)/N=C(/Nc1ccc(-c2ccc(-c3ccc(N/C(=N/C(=O)OCC)NC(C)C)cc3)cc2)cc1)NC(C)C", "values": [{"measurement": "IC50", "setting": "[1]", "value": 14200, "unit": "nM"}, {"measurement": "IC50", "setting": "L6", "value": 5300, "unit": "nM"}, {"measurement": "IC50", "setting": "Plasmodium falciparum", "value": 4.5, "unit": "nM"}]}
{"smiles": "CCOC(=O)/N=C(\\NC)Nc1ccc(-c2ccc(-c3ccc(N/C(=N/C(=O)OCC)NC)cn3)cc2)nc1", "values": [{"measurement": "IC50", "setting": "[1]", "value": 17800, "unit": "nM"}, {"measurement": "IC50", "setting": "L6", "value": "> 169000", "unit": "nM"}, {"measurement": "Activity", "setting": "[7]", "value": "inactive"}, {"measurement": "IC50", "setting": "Plasmodium falciparum", "value": 2.6, "unit": "nM"}, {"measurement": "Activity", "setting": "[8]", "value": 7.75, "unit": "days"}]}
